{"source": "ChEMBL document CHEMBL4304743", "about": "“Discovery of ( E)- N1-(3-Fluorophenyl)- N3-(3-(2-(pyridin-2-yl)vinyl)-1 H-indazol-6-yl)malonamide (CHMFL-KIT-033) as a Novel c-KIT T670I Mutant Selective Kinase Inhibitor for Gastrointestinal Stromal Tumors (GISTs)” (J Med Chem, 2019)", "key": {"[1]": {"system": "Mast/stem cell growth factor receptor Kit (Homo sapiens), P10721 [D816H]", "sequence (P10721 whole entry D816H, the tested form may be a part)": "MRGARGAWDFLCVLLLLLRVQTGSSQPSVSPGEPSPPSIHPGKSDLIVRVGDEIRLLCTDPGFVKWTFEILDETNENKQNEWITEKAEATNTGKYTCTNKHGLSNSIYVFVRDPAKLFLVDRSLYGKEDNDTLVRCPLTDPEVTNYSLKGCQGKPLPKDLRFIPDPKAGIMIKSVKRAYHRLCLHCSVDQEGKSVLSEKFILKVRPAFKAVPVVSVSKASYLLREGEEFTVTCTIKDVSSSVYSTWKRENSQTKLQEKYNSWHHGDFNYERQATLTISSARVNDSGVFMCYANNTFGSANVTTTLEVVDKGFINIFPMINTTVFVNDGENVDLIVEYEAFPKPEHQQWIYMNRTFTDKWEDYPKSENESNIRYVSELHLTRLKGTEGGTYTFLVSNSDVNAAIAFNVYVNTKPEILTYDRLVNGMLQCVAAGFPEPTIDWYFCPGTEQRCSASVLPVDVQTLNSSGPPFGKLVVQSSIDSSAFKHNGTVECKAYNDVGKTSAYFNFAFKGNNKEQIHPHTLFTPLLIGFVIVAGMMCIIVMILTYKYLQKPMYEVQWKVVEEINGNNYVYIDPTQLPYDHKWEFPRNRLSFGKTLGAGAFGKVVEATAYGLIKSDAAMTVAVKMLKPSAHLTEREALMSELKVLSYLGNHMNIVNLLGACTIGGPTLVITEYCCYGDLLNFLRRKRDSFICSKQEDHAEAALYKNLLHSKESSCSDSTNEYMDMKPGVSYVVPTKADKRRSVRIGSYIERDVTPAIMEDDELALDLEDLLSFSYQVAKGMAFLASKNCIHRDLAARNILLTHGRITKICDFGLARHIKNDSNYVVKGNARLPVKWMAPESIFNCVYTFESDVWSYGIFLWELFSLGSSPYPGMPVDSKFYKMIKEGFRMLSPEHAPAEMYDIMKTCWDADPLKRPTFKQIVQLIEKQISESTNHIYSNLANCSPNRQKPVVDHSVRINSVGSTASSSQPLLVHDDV", "test": "Inhibition of TEL fused c-KIT D816H mutant (unknown origin) transfected in mouse BAF3 cells assessed as growth inhibition after 72 hrs by CCK8 assay", "assay_type": "cell-based", "outline": "(§1)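 Tel-c-KIT-transformed BaF3 lines (IL-3 independent) kept in RPMI 1640 with 10% FBS, 2% L-glutamine and pen/strep. Cells at 1.5 to 5 × 10^4 cells/mL mixed with graded compound and incubated 72 h at 37 °C, 5% CO2. Viability by CCK-8 absorbance at 450 nm, normalized to DMSO. GI50 from dose–response fit.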"}, "Mus musculus": {"system": "Mus musculus", "test": "Inhibition of c-KIT phosphorylation at Y823 residue in tumor of human GIST5R cells xenografted in nude mouse at 100 mg/kg, po administered as single dose and measured at 2 hrs", "assay_type": "functional, organism-based", "outline": "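Female nu/nu mice bearing subcutaneous GIST-5R xenografts (cells in Matrigel, right flank) given one oral gavage dose of 100 mg/kg in HKI suspension (0.5% methocellulose/0.4% Tween80 in ddH2O). Tumors collected over a 2 h time course; p-c-KIT, p-ERK and p-AKT assessed by Western blot; plasma drug levels monitored in parallel.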"}, "[2]": {"target": "Serine/threonine-protein kinase Nek1 (Homo sapiens, UniProt Q96PY6)", "sequence (Q96PY6 whole entry, the tested form may be a part)": "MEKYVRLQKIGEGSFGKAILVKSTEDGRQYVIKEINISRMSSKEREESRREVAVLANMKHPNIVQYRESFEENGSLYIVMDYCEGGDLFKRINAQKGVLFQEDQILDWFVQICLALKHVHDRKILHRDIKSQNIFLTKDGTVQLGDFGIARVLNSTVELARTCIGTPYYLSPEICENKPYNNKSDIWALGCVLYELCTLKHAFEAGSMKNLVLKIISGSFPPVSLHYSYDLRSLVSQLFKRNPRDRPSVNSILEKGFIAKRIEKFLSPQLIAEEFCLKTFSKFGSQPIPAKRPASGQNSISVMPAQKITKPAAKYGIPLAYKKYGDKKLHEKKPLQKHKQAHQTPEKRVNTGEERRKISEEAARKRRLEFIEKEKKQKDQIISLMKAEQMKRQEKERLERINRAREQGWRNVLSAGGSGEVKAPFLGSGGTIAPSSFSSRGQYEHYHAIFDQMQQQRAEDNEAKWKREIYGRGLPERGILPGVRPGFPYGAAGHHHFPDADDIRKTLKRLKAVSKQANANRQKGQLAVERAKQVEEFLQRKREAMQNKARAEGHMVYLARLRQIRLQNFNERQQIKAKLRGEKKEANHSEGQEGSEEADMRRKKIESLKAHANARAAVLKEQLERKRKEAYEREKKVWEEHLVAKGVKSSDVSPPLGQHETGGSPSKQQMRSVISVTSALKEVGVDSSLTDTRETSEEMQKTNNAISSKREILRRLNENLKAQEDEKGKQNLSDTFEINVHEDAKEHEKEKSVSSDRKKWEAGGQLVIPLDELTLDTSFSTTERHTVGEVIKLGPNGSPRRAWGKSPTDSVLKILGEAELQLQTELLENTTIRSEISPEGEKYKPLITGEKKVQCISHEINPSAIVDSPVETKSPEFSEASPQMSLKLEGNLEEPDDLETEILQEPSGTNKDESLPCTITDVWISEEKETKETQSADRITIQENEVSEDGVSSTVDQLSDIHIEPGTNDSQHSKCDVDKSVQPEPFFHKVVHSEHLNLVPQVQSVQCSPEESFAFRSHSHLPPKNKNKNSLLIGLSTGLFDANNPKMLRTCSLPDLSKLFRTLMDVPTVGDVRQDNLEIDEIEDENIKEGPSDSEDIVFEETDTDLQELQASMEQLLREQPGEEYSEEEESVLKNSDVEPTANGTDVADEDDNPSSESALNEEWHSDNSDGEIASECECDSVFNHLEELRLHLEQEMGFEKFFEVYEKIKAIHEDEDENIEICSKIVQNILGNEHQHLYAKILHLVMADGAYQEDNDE", "test": "Inhibition of wild-type human partial length NEK1 (M1 to K278 residues) expressed in bacterial expression system after 1 hr by Z-LYTE assay"}, "GISTT1": {"system": "GISTT1", "test": "Induction of apoptosis in human GISTT1 cells harboring c-KIT 560 to 578 deletion mutant assessed as increase in cleaved caspase level after 24 hrs by Western blot analysis", "assay_type": "functional, cell-based"}, "[3]": {"system": "Mast/stem cell growth factor receptor Kit (Homo sapiens), P10721 [V559D]", "sequence (P10721 whole entry V559D, the tested form may be a part)": "as the sequence (P10721 whole entry D816H, the tested form may be a part) above, with V559D, H816D counted along it", "test": "Inhibition of TEL fused c-KIT V559D mutant (unknown origin) transfected in mouse BAF3 cells assessed as growth inhibition after 72 hrs by CCK8 assay", "assay_type": "cell-based", "outline": "as §1"}, "[4]": {"test": "Antitumor activity against human GIST5R cells xenografted in nude mouse assessed as tumor weight at 100 mg/kg, po administered […] via gavage for 28 days (reference value: 0.59g)", "assay_type": "functional", "outline": "(§2)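 Female nu/nu mice (5 weeks old) given subcutaneous right-flank GIST-5R cells in Matrigel. Dosing began at tumors of 200-400 mm3; randomized, 4 mice per group. Daily oral dosing (QD) at 25, 50 or 100 mg/kg in 0.5% methylcellulose/0.4% Tween80, or vehicle alone, for 28 days. Body weight and tumor volume, (W²×L)/2, measured daily; mean±SEM.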"}, "[5]": {"target": "Serine/threonine-protein kinase 25 (Homo sapiens, UniProt O00506)", "sequence (O00506 whole entry, looked up, the tested form may be a part)": "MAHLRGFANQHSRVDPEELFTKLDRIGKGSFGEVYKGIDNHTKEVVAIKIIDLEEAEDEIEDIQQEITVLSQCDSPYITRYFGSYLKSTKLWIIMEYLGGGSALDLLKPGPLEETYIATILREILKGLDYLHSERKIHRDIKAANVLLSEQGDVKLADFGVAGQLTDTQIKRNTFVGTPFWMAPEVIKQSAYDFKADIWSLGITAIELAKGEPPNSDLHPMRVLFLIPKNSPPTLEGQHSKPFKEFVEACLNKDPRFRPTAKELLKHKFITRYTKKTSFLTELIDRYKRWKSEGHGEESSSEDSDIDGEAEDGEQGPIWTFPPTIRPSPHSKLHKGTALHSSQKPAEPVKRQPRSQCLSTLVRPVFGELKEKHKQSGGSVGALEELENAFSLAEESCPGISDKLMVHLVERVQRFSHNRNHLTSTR", "test": "Binding affinity to wild-type human partial length STK25 (V14 to H295 residues) expressed in bacterial expression system assessed as enzyme remaining activity at 1 uM by Kinomescan assay relative to control", "outline": "(§3)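 KINOMEscan competition binding panel of 468 kinases and mutants, compound at 1 μM; binding reported as percent of control.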"}, "[6]": {"system": "Mast/stem cell growth factor receptor Kit (Homo sapiens), P10721 [UNDEFINED MUTATION]", "sequence (P10721 whole entry, looked up, stated change not applied)": "as the sequence (P10721 whole entry D816H, the tested form may be a part) above, with H816D counted along it", "test": "Inhibition of c-KIT 560 to 578 deletion/T670I double mutant in human GISTT1 cells assessed as reduction in ERK phosphorylation at T202/Y204 residue at 0.1 uM to 3 uM after 1 hr by Western blot analysis", "assay_type": "cell-based", "outline": "(§4)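 Serial compound dilutions applied for 1 h to GIST-T1, GIST-T1-T670I (CRISPR/Cas9 T670I knock-in, clone confirmed by Sanger sequencing) or GIST-5R cells in DMEM with 10% FBS. Cells then lysed and phospho-proteins detected by standard Western blotting.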"}, "Homo sapiens": {"species": "Homo sapiens", "test": "Induction of cell cycle arrest in human GIST5R cells harboring 560 to 578 deletion/T670I double mutant after 24 hrs", "assay_type": "functional, cell-based"}, "[7]": {"test": "AUC (0 to t) in Sprague-Dawley rat at 10 mg/kg, po measured after 5 to 720 mins by LC-tandem mass spectrometry analysis", "assay_type": "ADME, organism-based", "details": "in vivo", "outline": "(§5)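 Male Sprague-Dawley rats (190-210 g), fasted 12 h, randomized into two groups: 1 mg/kg i.v. or 10 mg/kg p.o., both formulated in 10% DMSO/90% of 5% glucose water. Blood sampled at 2-720 min (i.v.) or 5-720 min (p.o.). Plasma protein-precipitated with methanol, caffeine internal standard, LC-MS/MS. Noncompartmental analysis; triplicate, ±SD.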"}, "[8]": {"system": "Mast/stem cell growth factor receptor Kit (Homo sapiens), P10721 [UNDEFINED MUTATION]", "test": "Inhibition of c-KIT 560 to 578 deletion/T670I double mutant in human GISTT1 cells assessed as reduction in c-KIT autophosphorylation at Y823 residue at 0.1 uM to 3 uM after 1 hr by Western blot analysis", "assay_type": "cell-based", "outline": "as §4"}, "[9]": {"test": "Antitumor activity against human GIST5R cells xenografted in nude mouse assessed as tumor weight at 25 mg/kg, po administered […] via gavage for 28 days (reference value: 0.59g)", "assay_type": "functional", "outline": "as §2"}, "[10]": {"test": "Apparent volume of distribution in mouse at 1 mg/kg, iv measured after 2 to 720 mins by LC-tandem mass spectrometry analysis", "assay_type": "ADME, organism-based", "details": "in vivo, read-out: Vz", "outline": "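Mice dosed 1 mg/kg i.v. or 10 mg/kg p.o.; plasma drug levels by LC-MS/MS, parameters by noncompartmental analysis; values not from triplicate testing.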"}, "[11]": {"system": "Mast/stem cell growth factor receptor Kit (Homo sapiens), P10721 [UNDEFINED MUTATION]", "test": "Inhibition of c-KIT 560 to 578 deletion/T670I double mutant in human GISTT1 cells assessed as reduction in STAT3 phosphorylation after 1 hr by Western blot analysis", "assay_type": "cell-based", "outline": "as §4"}, "[12]": {"target": "Mast/stem cell growth factor receptor Kit (Homo sapiens, UniProt P10721, T670I)", "sequence (P10721 26-976 T670I limits assumed)": "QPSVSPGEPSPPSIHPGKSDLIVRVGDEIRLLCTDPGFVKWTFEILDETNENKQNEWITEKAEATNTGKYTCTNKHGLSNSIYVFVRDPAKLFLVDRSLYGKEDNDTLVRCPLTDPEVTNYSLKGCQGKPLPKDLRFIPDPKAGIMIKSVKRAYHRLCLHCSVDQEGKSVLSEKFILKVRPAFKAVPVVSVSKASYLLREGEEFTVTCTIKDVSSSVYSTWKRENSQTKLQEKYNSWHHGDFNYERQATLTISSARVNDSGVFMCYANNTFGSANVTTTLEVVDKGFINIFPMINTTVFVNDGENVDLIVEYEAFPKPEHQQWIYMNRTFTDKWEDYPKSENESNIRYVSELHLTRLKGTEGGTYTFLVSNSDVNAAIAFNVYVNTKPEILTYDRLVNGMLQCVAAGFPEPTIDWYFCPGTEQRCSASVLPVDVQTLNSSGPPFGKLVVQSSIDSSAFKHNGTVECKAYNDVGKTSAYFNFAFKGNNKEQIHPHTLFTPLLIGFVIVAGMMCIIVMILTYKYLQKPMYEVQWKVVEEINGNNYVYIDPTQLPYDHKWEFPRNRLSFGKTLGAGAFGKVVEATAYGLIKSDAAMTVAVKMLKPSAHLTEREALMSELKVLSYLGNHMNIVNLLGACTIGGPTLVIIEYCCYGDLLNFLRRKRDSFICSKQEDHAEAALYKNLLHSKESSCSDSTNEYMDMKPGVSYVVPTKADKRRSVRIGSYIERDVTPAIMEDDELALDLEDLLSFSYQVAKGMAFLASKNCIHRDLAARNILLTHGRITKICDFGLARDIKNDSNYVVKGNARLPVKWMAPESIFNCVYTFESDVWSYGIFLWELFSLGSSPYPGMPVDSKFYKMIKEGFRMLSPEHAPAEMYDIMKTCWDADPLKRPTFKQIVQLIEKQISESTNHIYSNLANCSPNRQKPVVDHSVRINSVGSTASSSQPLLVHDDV", "test": "Inhibition of TEL fused wild type c-KIT T670I mutant (unknown origin) transfected in mouse BaF3 cells assessed as reduction in phosphorylation at Y719 residue after 2 hrs by Western blot analysis", "assay_type": "cell-based"}, "[13]": {"test": "Tmax in Sprague-Dawley rat at 10 mg/kg, po measured after 5 to 720 mins by LC-tandem mass spectrometry analysis", "assay_type": "ADME, organism-based", "details": "in vivo", "outline": "(§6)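 Male Sprague–Dawley rats (190-210 g), fasted 12 h, given 1 mg/kg i.v. or 10 mg/kg p.o. in DMSO/5% glucose water (1:9). Blood sampled at 2–720 min (i.v.) or 5–720 min (p.o.). Plasma proteins precipitated with methanol using caffeine internal standard, then LC-MS/MS. Noncompartmental analysis; F = AUC0-∞ ratio corrected for dose; triplicate ±SD.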"}, "[14]": {"test": "MRT (0 to infinity) in Sprague-Dawley rat at 1 mg/kg, iv measured after 2 to 720 mins by LC-tandem mass spectrometry analysis", "assay_type": "ADME, organism-based", "details": "in vivo", "outline": "as §6"}, "[15]": {"target": "Macrophage colony-stimulating factor 1 receptor (Homo sapiens, UniProt P07333)", "sequence (P07333 whole entry, the tested form may be a part)": "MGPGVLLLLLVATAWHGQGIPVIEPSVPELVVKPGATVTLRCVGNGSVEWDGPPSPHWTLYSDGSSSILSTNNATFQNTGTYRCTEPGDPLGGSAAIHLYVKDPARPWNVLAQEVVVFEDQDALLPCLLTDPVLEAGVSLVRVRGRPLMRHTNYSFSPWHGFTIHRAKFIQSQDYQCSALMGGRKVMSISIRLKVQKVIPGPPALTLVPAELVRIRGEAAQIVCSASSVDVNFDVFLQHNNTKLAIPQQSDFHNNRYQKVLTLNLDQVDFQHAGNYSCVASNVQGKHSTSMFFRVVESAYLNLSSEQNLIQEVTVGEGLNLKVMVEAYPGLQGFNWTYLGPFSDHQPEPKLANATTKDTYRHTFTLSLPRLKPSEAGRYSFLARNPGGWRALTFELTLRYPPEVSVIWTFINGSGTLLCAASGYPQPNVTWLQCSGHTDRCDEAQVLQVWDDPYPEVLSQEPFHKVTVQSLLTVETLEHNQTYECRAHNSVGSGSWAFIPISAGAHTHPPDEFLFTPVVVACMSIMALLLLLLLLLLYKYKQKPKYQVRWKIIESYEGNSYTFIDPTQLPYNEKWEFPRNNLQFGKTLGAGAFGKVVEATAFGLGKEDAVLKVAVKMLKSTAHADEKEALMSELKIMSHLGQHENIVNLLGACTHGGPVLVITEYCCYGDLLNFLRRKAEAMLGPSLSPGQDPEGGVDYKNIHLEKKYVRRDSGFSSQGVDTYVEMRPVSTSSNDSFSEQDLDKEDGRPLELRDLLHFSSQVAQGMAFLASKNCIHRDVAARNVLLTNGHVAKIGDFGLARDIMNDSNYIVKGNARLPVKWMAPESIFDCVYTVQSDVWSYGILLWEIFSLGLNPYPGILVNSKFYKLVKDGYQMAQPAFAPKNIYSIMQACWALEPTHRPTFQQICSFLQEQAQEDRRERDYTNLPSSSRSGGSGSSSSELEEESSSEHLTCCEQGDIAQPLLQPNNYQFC", "test": "Binding affinity to wild-type human partial length CSF1R (I564 to S939 residues) expressed in bacterial expression system assessed as enzyme remaining activity at 1 uM by Kinomescan assay relative to control", "outline": "as §3"}, "[16]": {"target": "Mast/stem cell growth factor receptor Kit (Homo sapiens, UniProt P10721)", "sequence (P10721 whole entry, the tested form may be a part)": "as the sequence (P10721 whole entry D816H, the tested form may be a part) above, with H816D counted along it", "test": "Inhibition of TEL fused wild type c-KIT (unknown origin) transfected in mouse BaF3 cells assessed as reduction in phosphorylation at Y719 residue after 2 hrs by Western blot analysis", "assay_type": "cell-based"}, "[17]": {"test": "AUC (0 to infinity) in Sprague-Dawley rat at 10 mg/kg, po measured after 5 to 720 mins by LC-tandem mass spectrometry analysis", "assay_type": "ADME, organism-based", "set-up": "dose 10 mg/kg, route oral, time infinity", "details": "in vivo", "outline": "as §5"}}, "note": "The source made the active and inactive calls. The calls are words filed in the database; no cut-off is given here."}
{"smiles": "O=C(CC(=O)Nc1ccc2c(/C=C/c3ccccn3)n[nH]c2c1)Nc1cccc(F)c1", "values": [{"measurement": "GI50", "setting": "[1]", "value": 6840, "unit": "nM"}, {"measurement": "inhibition", "setting": "Mus musculus", "value": "Active"}, {"measurement": "IC50", "setting": "[2]", "value": "> 10000", "unit": "nM"}, {"measurement": "Activity", "setting": "GISTT1", "value": "Dose-dependent effect"}, {"measurement": "GI50", "setting": "[3]", "value": 8, "unit": "nM"}, {"measurement": "Activity", "setting": "[4]", "value": 0.1, "unit": "g"}, {"measurement": "Activity", "setting": "[5]", "value": 0, "unit": "%"}, {"measurement": "inhibition", "setting": "[6]", "value": "Active"}, {"measurement": "Activity", "setting": "Homo sapiens", "value": "Dose-dependent effect"}, {"measurement": "AUC(0-t)", "setting": "[7]", "value": 712, "unit": "ng·h/mL"}, {"measurement": "inhibition", "setting": "[8]", "value": "Active"}, {"measurement": "Activity", "setting": "[9]", "value": 0.33, "unit": "g"}, {"measurement": "Vd", "setting": "[10]", "value": 5.7, "unit": "L/kg"}, {"measurement": "inhibition", "setting": "[11]", "value": "Dose-dependent effect"}, {"measurement": "EC50", "setting": "[12]", "value": 750, "unit": "nM"}, {"measurement": "Tmax", "setting": "[13]", "value": 1.7, "unit": "h"}, {"measurement": "MRT inf", "setting": "[14]", "value": 6.4, "unit": "h"}, {"measurement": "Activity", "setting": "[15]", "value": 0, "unit": "%"}, {"measurement": "EC50", "setting": "[16]", "value": "> 1000", "unit": "nM"}, {"measurement": "AUC(0-inf)", "setting": "[17]", "value": 809, "unit": "ng·h/mL"}]}
